# Source: ChEMBL document CHEMBL3779804, “Novel Ferroptosis Inhibitors with Improved Potency and ADME Properties” (J Med Chem, 2016)
# What was measured:
# [1] = Kinetic solubility of the compound in PBS buffer at pH 7.4 after 2 hrs at 37 deg C by turbidimetric analysis; format: physicochemical; settings: read-out: Kinetic_solubility
# Summary of the method: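 Turbidimetric kinetic solubility by UV-vis reading; final test concentrations 3.125–200 μM, from DMSO solution diluted into 10 mM PBS pH 7.4.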
# [2] = Stability in human plasma assessed as percentage recovery after 6 hrs by LC/MS/MS analysis; format: ADME, cell-free; settings: read-out: Drug recovery
# Summary of the method: (§1)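 Compound incubated in plasma up to 6 h; result given as percentage of parent compound remaining.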
# [3] = Stability in mouse plasma assessed as percentage recovery after 6 hrs by LC/MS/MS analysis; format: ADME, cell-free; settings: read-out: Drug recovery; summary of the method: as §1
# [4] = Half life in human liver microsomes by LC/MS/MS analysis; format: ADME
# Summary of the method: (§2)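 Compound incubated with liver microsomes (CYP450 and other NADP-dependent enzymes); parent loss monitored and expressed as half-life in min.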
# [5] = Half life in mouse liver microsomes by LC/MS/MS analysis; format: ADME; summary of the method: as §2
# [6] = Antiferroptotic activity in human HT1080 cells assessed as inhibition of erastin-induced cell death by Alamar blue assay; format: functional, cell-based; settings: HT-1080
# [7] = Antiferroptotic activity in human IMR32 neuroblastoma cells assessed as inhibition of erastin-induced cell death preincubated for 1 hr before erastin stimulation and measured after 13 hrs by fluorescence plate reader method; format: functional; settings: IMR-32
# Summary of the method: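 Human IMR-32 neuroblastoma cells seeded at 25,000/well, next day pretreated 1 h in triplicate with a 1/3 dilution series (5 μM to 0.68 nM) plus Sytox Green (1.6 μM), then stimulated with erastin (10 μM). Sytox Green fluorescence (ex 485/em 520 nm) read after 13 h; Triton-X100 (0.05%) lysis as 100% death reference; % death background-corrected; IC50 determined.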
# [8] = Antiferroptotic activity in human HT1080 cells assessed as inhibition of erastin-induced cell death; format: functional, cell-based; settings: HT-1080
# [9] = Antiferroptotic activity in human HT1080 cells assessed as inhibition of erastin-induced cell death by cell based assay; format: functional; settings: HT-1080
# [10] = Half life in C57BL/6 mouse plasma; format: ADME, cell-free
# [11] = Intrinsic clearance in C57BL/6 mouse liver microsomes; format: ADME
smiles,measurement,setting,value
CCOC(=O)c1ccc(NC2CCCCC2)c(N)c1,solubility kinetic at 2 h,[1],> 200 µM
same,remaining at 6 h,[2],100%
same,remaining at 6 h,[3],0%
same,half-life,[4],6.9 min
same,half-life,[5],1.9 min
same,IC50,[6],95 nM
same,IC50,[7],18 nM
CCOC(=O)c1ccc(NC2CCCCC2)c(NCc2ccccc2)c1,IC50,[8],6 nM
CNS(=O)(=O)c1ccc(NC2C3CC4CC(C3)CC2C4)c(NCc2ccccc2)c1 (centres undefined),IC50,[7],4.9 nM
CCNS(=O)(=O)c1ccc(NC2CC3CCC2C3)c(NCc2ccccc2)c1 (centres undefined),IC50,[7],3 nM
CCNS(=O)(=O)c1ccc(NC2CCCCCCC2)c(NCc2ccccc2)c1,IC50,[7],2.4 nM
CCNS(=O)(=O)c1ccc(NC2CCCC2)c(NCc2ccncc2)c1,IC50,[7],36 nM
CCNS(=O)(=O)c1ccc(NC2CCCCC2)c(N)c1,solubility kinetic at 2 h,[1],12.5 µM
same,remaining at 6 h,[2],81.9%
same,remaining at 6 h,[3],86.2%
same,half-life,[4],37 min
same,half-life,[5],31 min
same,IC50,[7],67 nM
CC(C)(C)NS(=O)(=O)c1ccc(NC2CCCCC2)c(NCc2ccncc2)c1,IC50,[7],11 nM
CNS(=O)(=O)c1ccc(NC2CCCCC2)c(N)c1,IC50,[7],76 nM
CCNC(=O)c1ccc(NC2C3CC4CC(C3)CC2C4)c(NCc2ccncc2)c1 (centres undefined),solubility kinetic at 2 h,[1],25 µM
same,remaining at 6 h,[2],100%
same,remaining at 6 h,[3],100%
same,half-life,[4],16 min
same,half-life,[5],30 min
same,IC50,[7],3.4 nM
CCNS(=O)(=O)c1ccc(NC2CC3CCC2C3)c(NCc2ccncc2)c1 (centres undefined),IC50,[7],9.4 nM
CNS(=O)(=O)c1ccc(NC2C3CC4CC(C3)CC2C4)c(NCc2ccncc2)c1 (centres undefined),IC50,[7],6.4 nM
CCNC(=O)c1ccc(NC2CCCCC2)c(NCc2ccccc2)c1,IC50,[7],21 nM
COC(=O)c1ccc(NC2CCCCC2)c(N)c1,IC50,[7],34 nM
CCNS(=O)(=O)c1ccc(NC2C3CC4CC(C3)CC2C4)c(N)c1 (centres undefined),IC50,[7],17 nM
CCNS(=O)(=O)c1ccc(NC2CCCCCCC2)c(N)c1,IC50,[7],9.3 nM
CC(C)(C)NS(=O)(=O)c1ccc(NC2CCCCC2)c(NCc2ccccc2)c1,IC50,[7],6.2 nM
CCNC(=O)c1ccc(NC2CCCCC2)c(NCc2ccncc2)c1,IC50,[7],26 nM
CCNS(=O)(=O)c1ccc(NC2CCCCC2)c(NCc2ccccc2)c1,solubility kinetic at 2 h,[1],12.5 µM
same,remaining at 6 h,[2],100%
same,remaining at 6 h,[3],98.6%
same,half-life,[4],88 min
same,half-life,[5],187 min
same,IC50,[7],4 nM
CCNC(=O)c1ccc(NC2C3CC4CC(C3)CC2C4)c(NCc2ccccc2)c1 (centres undefined),IC50,[7],6.5 nM
CCNC(=O)c1ccc(NC2C3CC4CC(C3)CC2C4)c(N)c1 (centres undefined),IC50,[7],14 nM
CC(C)(C)NS(=O)(=O)c1ccc(NC2C3CC4CC(C3)CC2C4)c(N)c1 (centres undefined),IC50,[7],6 nM
CCNS(=O)(=O)c1ccc(NC2CC2)c(NCc2ccncc2)c1,IC50,[7],128 nM
CC(C)(C)NS(=O)(=O)c1ccc(NC2C3CC4CC(C3)CC2C4)c(NCc2ccncc2)c1 (centres undefined),IC50,[7],5.2 nM
CCNS(=O)(=O)c1ccc(NC2CCCC2)c(NCc2ccccc2)c1,IC50,[7],8.2 nM
CCNS(=O)(=O)c1ccc(NC2C3CC4CC(C3)CC2C4)c(NCc2ccccc2)c1 (centres undefined),solubility kinetic at 2 h,[1],12.5 µM
same,remaining at 6 h,[2],100%
same,remaining at 6 h,[3],99.4%
same,half-life,[4],36 min
same,half-life,[5],31 min
same,IC50,[7],3.5 nM
CCNS(=O)(=O)c1ccc(NC2CC2)c(N)c1,IC50,[7],76 nM
CCNS(=O)(=O)c1ccc(NC2CC2)c(NCc2ccccc2)c1,IC50,[7],61 nM
CCNS(=O)(=O)c1ccc(NC2CCCCC2)c(NCc2ccncc2)c1,IC50,[7],23 nM
Nc1cc(C(=O)O)ccc1NC1CCCCC1,IC50,[7],210 nM
CC(C)(C)OC(=O)c1ccc(NC23CC4CC(CC(C4)C2)C3)c(/N=C\c2cncnc2)c1,IC50,[9],350 nM
same,half-life,[10],≥ 120 min
same,CLH,[11],< 0.5 mL/min/g
CNS(=O)(=O)c1ccc(NC2CCCCC2)c(NCc2ccncc2)c1,IC50,[7],15 nM
CCNS(=O)(=O)c1ccc(NC2CCCCCCC2)c(NCc2ccncc2)c1,IC50,[7],22 nM
CCNS(=O)(=O)c1ccc(NC2CC3CCC2C3)c(N)c1 (centres undefined),IC50,[7],28 nM
CCNS(=O)(=O)c1ccc(NC2C3CC4CC(C3)CC2C4)c(NCc2ccncc2)c1 (centres undefined),solubility kinetic at 2 h,[1],12.5 µM
same,remaining at 6 h,[2],100%
same,remaining at 6 h,[3],100%
same,half-life,[4],64 min
same,half-life,[5],26 min
same,IC50,[7],3.9 nM
CNS(=O)(=O)c1ccc(NC2C3CC4CC(C3)CC2C4)c(N)c1 (centres undefined),IC50,[7],11 nM
CC(C)(C)NS(=O)(=O)c1ccc(NC2C3CC4CC(C3)CC2C4)c(NCc2ccccc2)c1 (centres undefined),IC50,[7],3.4 nM
CC(C)(C)NS(=O)(=O)c1ccc(NC2CCCCC2)c(N)c1,IC50,[7],27 nM
CNS(=O)(=O)c1ccc(NC2CCCCC2)c(NCc2ccccc2)c1,IC50,[7],3.7 nM
CCNS(=O)(=O)c1ccc(NC2CCCC2)c(N)c1,IC50,[7],82 nM
CCNC(=O)c1ccc(NC2CCCCC2)c(N)c1,IC50,[7],88 nM
